TAAR1 ag: agonists of human TAAR1; hit rate 0.99% among 360,000; CHO RD-HGA16 TAAR1, Fluo-8 calcium fluorescence; vehicle wells 0%, saturating PEA agonist 100%; Q96RJ0; activation, % at 3 µM;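 active = activation above the mean activation of all test compounds in the run plus 3 SD, cut at about 38% in these data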
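Test system: RD-HGA16 (CHO) cells co-expressing Gα16 and hTAAR1 / Benchmarks: DMSO vehicle as 0%, PEA at EC100 as 100% / Repeats: no replicates (n 1) / Measure: % activation from peak over basal fluorescence ratio, DMSO-to-PEA scaled / Timing: 17-24 h plating, Fluo-8 75 min 37 °C, 30 min RT / Technique: kinetic Fluo-8 calcium fluorescence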
OXTR potentiator: human OXTR potentiation; P30559; activation, % at 3 µM; CHO-OTR cells, Fluo-8 calcium fluorescence, potentiator mode; 0% = oxytocin EC15, 100% = EC100; hit rate 0.061% among 320,000;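 active = activation above that plate's cutoff, the mean activation of tested compounds plus 3 SD, cut at about 6.6% in these data, passing the limit was not always enough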;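 also: 100% uses oxytocin at 75 nM as the full agonist control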
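System: human OTR in CHO cells / Also added: sub-maximal oxytocin, roughly EC15 / Control set: EC15 oxytocin low, 75 nM oxytocin high / Schedule: 6 min compound pre-incubation at room temperature, 100 s kinetic read / Compound: single-point 3.0 µM / Replication: singlicate / Technique: Fluo-8 calcium dye fluorescence / Read-out basis: % activation of max/min ratio relative to oxytocin controls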
V1R ag counter: V1a receptor agonism, counter-screen for OXTR agonists; CHO-V1R cells, Fluo-8 calcium fluorescence, agonist mode; 0% DMSO, 100% 3 nM vasopressin; activation, % at 3 µM; hit rate 0.25% among 320,000;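 active = activation above the mean activation of all tested compounds plus 3 SD, per screening run, cut at about 20% in these data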;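 also: signal is peak over basal fluorescence ratio across a 100 second FLIPR read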
Target sequence (P37288 whole entry, looked up): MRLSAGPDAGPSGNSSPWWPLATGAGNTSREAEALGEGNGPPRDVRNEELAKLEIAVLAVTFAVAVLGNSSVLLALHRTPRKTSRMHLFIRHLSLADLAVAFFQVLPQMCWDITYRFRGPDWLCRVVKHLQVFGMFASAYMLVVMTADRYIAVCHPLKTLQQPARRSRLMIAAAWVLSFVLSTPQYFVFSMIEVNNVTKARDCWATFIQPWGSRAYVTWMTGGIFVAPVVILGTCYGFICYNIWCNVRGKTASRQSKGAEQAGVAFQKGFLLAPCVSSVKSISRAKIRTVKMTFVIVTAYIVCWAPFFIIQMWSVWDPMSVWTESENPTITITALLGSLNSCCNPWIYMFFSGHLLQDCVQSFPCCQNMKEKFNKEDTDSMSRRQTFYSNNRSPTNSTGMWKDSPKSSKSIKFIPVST
TAAR1 antag: antagonists of human TAAR1; Q96RJ0; CHO RD-HGA16 TAAR1, Fluo-8 calcium fluorescence, antagonist; inhibition, % at 3 µM; hit rate 1.5% among 360,000; AID 624466;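 active = inhibition above a per-plate cutoff, the mean inhibition of test compounds on that plate plus 3 SD, cut at about 49% in these data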;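 also: 0% = DMSO plus EC80 beta-PEA response and 100% = DMSO alone without agonist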
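Test system – hTAAR1-expressing CHO RD-HGA16 cells, Gα16-coupled · Reagent – β-PEA at EC80 concentration, post-compound challenge · Compound dosing – 3 µM, single point · Timing – 140 s kinetic read after compound, 140 s after agonist · Detection – Fluo-8 intracellular calcium dye fluorescence, real-time kinetic reads · Control set – DMSO and EC80 PEA controls · Repeats – n of 1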
OXTR agonist: agonists of human oxytocin receptor | CHO-OTR cells, Fluo-8 calcium fluorescence; normalized: DMSO 0%, oxytocin 100% | activation, % at 3 µM | hit rate 0.32% among 320,000 | AID 2435;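 active = activation above the mean of all tested compounds plus 3 SD, cutoff set per screening run, cut at about 20% in these data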;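 also: peak over basal fluorescence ratio from a 100 s FLIPR kinetic read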
Numbers without * were called inactive; · = no result shown. Compounds with a hit are over-represented: about 2.3% of the library has one in this group of screens.

SMILES	TAAR1 ag	OXTR potentiator	V1R ag counter	TAAR1 antag	OXTR agonist
Cc1ccc(NC(=O)CSc2nnc(CNC(=O)c3c(F)cccc3Cl)o2)cc1	4.8	-9.1	-0.2	-12.5	-0.6
COc1ccc(Nc2nc(N)nc(CN3CCC(C)CC3)n2)cc1	-0.3	-14.8	-1.0	-26.6	-1.2
O=C1COc2ccc(C(=O)COC(=O)c3ccc(F)cc3Cl)cc2N1	11.6	-6.5	6.7	57.1*	2.5
Cc1ccc(-c2ccc(CN3C(CC(C)C)C(=O)N(Cc4cn(CCC5OCCO5)nn4)CCS3(=O)=O)cc2)cc1 (centres undefined)	7.8	·	·	54.8*	·
CCCNc1c(NS(=O)(=O)c2ccc(C)cc2C)c(=O)oc2ccccc12	1.7	-9.2	-1.2	-10.8	-1.7
CC(C)(C)C(=O)N1NC(=Nc2ccccc2)SC1(C)C	11.6	-3.3	-0.7	-13.2	-2.5
COc1ccccc1NC(=O)Nc1nc(CC(=O)Nc2ccc(OC)c(OC)c2)cs1	12.8	-6.6	0.4	49.3*	0.1
CC(C)CCOc1ccc(Cl)cc1CN1CCOCC1	39.4*	-0.7	-0.9	45.2	-2.2
CCN(CC)S(=O)(=O)c1ccc2c3c(cccc13)C(=O)N2	0.4	-5.0	-0.1	-21.5	-0.1
CCOC(=O)c1c(C)[nH]c(C)c1S(=O)(=O)NCCc1cccs1	40.5*	-0.7	1.3	-10.0	-0.1
Nc1ccc2c(c1)Cc1cc([N+](=O)[O-])ccc1-2	24.4	-13.2	31.2*	31.5	22.1*
C[C@H](NC(=O)c1nc[nH]c1C(=O)N[C@@H](CCCCNC(=O)OC(C)(C)C)C(=O)OC(C)(C)C)C(=O)OCc1ccccc1	0.8	-14.1	-0.8	16.1	-1.4
O=c1cc(-c2ccccc2)oc2cc(O)ccc12	1.5	·	·	-27.5	·
Cc1ccc2[nH]c3c(c2c1)CN(C(=O)CN1c2ccc(F)cc2CCC1C)CC3 (centres undefined)	9.8	-18.5	-0.3	-8.9	-1.3
O=S(=O)(c1ccccc1)N1CCN(Cc2c(O)ccc3ccccc23)CC1	6.7	-10.5	0.5	51.4*	0.9
O=C(CSCc1ccc(Br)cc1)NCCc1ccccc1	40.4*	1.1	-0.8	-5.4	-2.2
COc1ccccc1CNC(=O)COc1ccccc1C(=O)c1cnn(-c2ccccc2)c1	5.9	-12.2	1.6	57.2*	-2.1
O=C(CN1CCOCC1)Nc1scc2c1c(=O)oc1ccccc12	16.2	-5.7	-1.7	53.2*	-0.2
CCC(=O)c1ccc(OCCSc2ncccn2)cc1	1.1	-15.4	0.8	5.8	-0.9
CC(=O)Nc1ccc(Nc2ccccc2)cc1	1.1	-2.6	-0.1	-29.7	0.7
COCCN1C(=O)/C(=C/c2ccc(OCc3ccc(C(=O)O)cc3)c(OC)c2)SC1=Nc1ccccc1	19.3	-8.7	1.3	72.9*	1.4
Cc1nc2sccn2c(=O)c1S(=O)(=O)Nc1ccc(N2CCN(S(C)(=O)=O)CC2)cc1	21.2	-8.3	4.0	59.6*	3.4
COc1ccc(CCNC(=O)CC2COc3ccccc3O2)cc1OC (centres undefined)	7.6	-0.7	1.7	7.1	-0.9
COc1ccc([C@H]2CC(=O)C=C(c3c(C)cc(C)cc3C)C2)cc1	10.3	-2.4	2.0	26.3	2.5
COc1cc(/C=C(\C#N)c2nc3ccccc3n2C)cc(OC)c1O	13.1	-5.1	28.6*	12.9	25.7*

Bioassay records as filed in PubChem.
